Experimental data taken from ChEMBL document CHEMBL1146194, “The Anti-Trypanosoma cruzi activity of posaconazole in a murine model of acute Chagas' disease is less dependent on gamma interferon than that of benznidazole” (2007).

How the values were obtained:
Type in all cases: functional
Mus musculus [1] = test: Mortality rate in Trypanosoma cruzi Y infected wild type C57BL/6 mouse Chagas disease model at 20 mg/kg, po twice daily after 20 days
Method in brief: (§1)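 Male C57BL/6 mice aged 8–10 weeks (wild-type or cytokine KO) were infected i.p. with 5,000 Y-strain blood trypomastigotes. From 4 dpi they received 20 mg/kg/day orally, split into two daily doses, for 20 days, in 2% methylcellulose with 0.5% Tween 80. Deaths were tracked to 60 dpi, and mortality was given as deaths/total. Mean survival time counted survivors as dying at 60 days. Log rank and Peto-Peto-Wilcoxon tests were used.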

Mus musculus [2] = test: Mortality rate in Trypanosoma cruzi Y infected IL12 knock out C57BL/6 mouse Chagas disease model at 20 mg/kg, po twice daily after 20 days; method in brief: as §1
Trypanosoma cruzi [3] = test: Antimicrobial activity against Trypanosoma cruzi Y infected IL12 knock out C57BL/6 mouse Chagas disease model assessed as percent of cured mouse at 20 mg/kg, po twice daily after 20 days
Method in brief: (§2)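 Male C57BL/6 mice aged 8–10 weeks (wild-type, IL-12p40 KO or IFN-γ KO) were infected i.p. with 5,000 blood trypomastigotes of the Y strain. From 4 dpi they were dosed orally at 20 mg/kg/day, split into two daily doses, for 20 consecutive days, in 2% methylcellulose with 0.5% Tween 80. Mice negative on fresh blood at 60 dpi had 0.5 ml orbital blood cultured in LIT medium at 28°C for 30–60 days. Cure meant negative on both tests.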

Mus musculus [4] = test: Mortality rate in Trypanosoma cruzi Y infected IFN-gamma knock out C57BL/6 mouse Chagas disease model at 20 mg/kg, po twice daily after 20 days; method in brief: as §1
Mus musculus [5] = test: Effect on survival in Trypanosoma cruzi Y infected C57BL/6 mouse Chagas disease model assessed as mean survival time at 20 mg/kg, po twice daily after 20 days; method in brief: as §1
Trypanosoma cruzi [6] = test: Antimicrobial activity against Trypanosoma cruzi Y infected wild type C57BL/6 mouse Chagas disease model assessed as percent of cured mouse at 20 mg/kg, po twice daily after 20 days; method in brief: as §2
Mus musculus [7] = test: Effect on survival in Trypanosoma cruzi Y infected IFN-gamma knock out C57BL/6 mouse Chagas disease model assessed as mean survival time at 20 mg/kg, po twice daily after 20 days; method in brief: as §1
Mus musculus [8] = test: Effect on survival in Trypanosoma cruzi Y infected IL12 knock out C57BL/6 mouse Chagas disease model assessed as mean survival time at 20 mg/kg, po twice daily after 20 days; method in brief: as §1
Trypanosoma cruzi [9] = test: Antimicrobial activity against Trypanosoma cruzi Y infected IFN-gamma knock out C57BL/6 mouse Chagas disease model assessed as percent of cured mouse at 20 mg/kg, po twice daily after 20 days; method in brief: as §2
Trypanosoma cruzi [10] = test: Antimicrobial activity against Trypanosoma cruzi Y infected wild type C57BL/6 mouse Chagas disease model assessed as percent of cured mouse at 100 mg/kg, po after 20 days
Method in brief: (§3)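 Male mice, 8–10 weeks, infected i.p. with 5,000 blood trypomastigotes (Y strain, passaged in Swiss-Webster mice). From 4 dpi, dosed orally once daily for 20 consecutive days in water with arabic gum. Fresh tail blood examined to 60 dpi. Aparasitemic mice were then bled (0.5 ml), and blood was cultured in LIT medium at 28°C for 30–60 days. Cure means negative by both methods.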

Trypanosoma cruzi [11] = test: Antimicrobial activity against Trypanosoma cruzi Y infected IL12 knock out C57BL/6 mouse Chagas disease model assessed as percent of cured mouse at 100 mg/kg, po after 20 days; method in brief: as §3
Mus musculus [12] = test: Effect on survival in Trypanosoma cruzi Y infected IL12 knock out C57BL/6 mouse Chagas disease model assessed as mean survival time at 100 mg/kg, po after 20 days
Method in brief: (§4)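 Male C57BL/6 mice aged 8–10 weeks (wild-type or cytokine KO) were infected i.p. with 5,000 Y-strain blood trypomastigotes. Treatment was oral, 100 mg/kg once daily in water with arabic gum, from 4 dpi for 20 consecutive days. Deaths were recorded up to 60 dpi, and mortality was given as deaths/total. Mean survival time assigned survivors a death time of exactly 60 days. Log rank and Peto-Peto-Wilcoxon tests were used.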

Mus musculus [13] = test: Mortality rate in Trypanosoma cruzi Y infected IFN-gamma knock out C57BL/6 mouse Chagas disease model at 100 mg/kg, po after 20 days; method in brief: as §4
Mus musculus [14] = test: Mortality rate in Trypanosoma cruzi Y infected IL12 knock out C57BL/6 mouse Chagas disease model at 100 mg/kg, po after 20 days; method in brief: as §4
Mus musculus [15] = test: Effect on survival in Trypanosoma cruzi Y infected IFN-gamma knock out C57BL/6 mouse Chagas disease model assessed as mean survival time at 100 mg/kg, po after 20 days; method in brief: as §4
Mus musculus [16] = test: Mortality rate in Trypanosoma cruzi Y infected wild type C57BL/6 mouse Chagas disease model at 100 mg/kg, po after 20 days; method in brief: as §4
Trypanosoma cruzi [17] = test: Antimicrobial activity against Trypanosoma cruzi Y infected IFN-gamma knock out C57BL/6 mouse Chagas disease model assessed as percent of cured mouse at 100 mg/kg, po after 20 days; method in brief: as §3
Mus musculus [18] = test: Effect on survival in Trypanosoma cruzi Y infected C57BL/6 mouse Chagas disease model assessed as mean survival time at 100 mg/kg, po after 20 days; method in brief: as §4

Structure (SMILES)	Activity (Mus musculus [1]) [%]	Activity (Mus musculus [2]) [%]	Activity (Trypanosoma cruzi [3]) [%]	Activity (Mus musculus [4]) [%]	MST (Mus musculus [5]) [days]	Activity (Trypanosoma cruzi [6]) [%]	MST (Mus musculus [7]) [days]	MST (Mus musculus [8]) [days]	Activity (Trypanosoma cruzi [9]) [%]	Activity (Trypanosoma cruzi [10]) [%]	Activity (Trypanosoma cruzi [11]) [%]	MST (Mus musculus [12]) [days]	Activity (Mus musculus [13]) [%]	Activity (Mus musculus [14]) [%]	MST (Mus musculus [15]) [days]	Activity (Mus musculus [16]) [%]	Activity (Trypanosoma cruzi [17]) [%]	MST (Mus musculus [18]) [days]
CC[C@@H]([C@H](C)O)n1ncn(-c2ccc(N3CCN(c4ccc(OC[C@@H]5CO[C@@](Cn6cncn6)(c6ccc(F)cc6F)C5)cc4)CC3)cc2)c1=O [POSACONAZOLE]	0	23	35	30	>60	89	52.1	59.2	15									
O=C(Cn1ccnc1[N+](=O)[O-])NCc1ccccc1 [BENZNIDAZOLE]										86	39	59.6	100	17	42.1	0	0	>60
